# CTSL1 counter: blocks F. hepatica cathepsin L1 in PFM18AAP counter-screen; inhibition, % at 5.96 µM; AID 1906; recombinant F. hepatica cathepsin L1, Z-Leu-Arg-MCA fluorescence; actives 0.49% (n = 300,000);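 active = inhibition above the mean of all tested compounds plus 3 SD, set per screening campaign, cut at about 17% in these data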;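 also: 0% = plate median of test compound wells and 100% = 1 µM Z-Phe-Ala-diazomethylketone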
# ARFGAP1 inh: inhibits rat ARF GTPase activating protein 1; Q62848; Arfgap1-stimulated ARF1 GTP hydrolysis, GDP FP detection; inhibition, % at 16.5 µM; actives 0.26% (n = 360,000);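 active = inhibition above a per-plate limit, mean inhibition of low control wells plus 3 SD, cut at about 25% in these data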;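 also: 0% = DMSO wells with enzyme and 100% = wells lacking Arfgap1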
#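 Assay system: purified rat His6-Arfgap1 residues 1-136 (GAP domain); Reagent: human Δ17 ARF1 bound to GTP; Dosing: 16.5 µM single point, 1.26% DMSO; Times: GTP hydrolysis reaction 2 h at 25 °C; Signal: FP, GDP Alexa 633 tracer displaced from anti-GDP antibody, 620/688 nm; Measure: % inhibition from polarization.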
# ASAP1 GAP inh: blocks human ASAP1-stimulated Arf1 GTP hydrolysis; Q9ULH1; GDP FP detection; inhibition, % at 16.5 µM; actives 0.19% (n = 360,000); AID 624377; in the data active = inhibition above about 25%;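 also: 0% = vehicle with enzyme and substrate and 100% = no enzyme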
# NPR2 activator: GC-B (human) receptor activation; P20594; HEK293-GC-B cells, CNP EC30, cGMP TR-FRET; 0% at EC30 CNP, 100% saturating CNP; activation, % at 10 µM; actives 0.11% (n = 370,000); AID 1920062;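 active = activation at 10 µM reaching about 35% in either raw or pattern-adjusted values, limit read from the data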
# HCV core dimer: HCV core protein dimerization inhibition; AID 1899; inhibition, % at 5 µM; actives 0.33% (n = 300,000); TR-FRET GST/Flag-core106 dimerization, 1536-well;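 active = inhibition above the mean of all tested compounds plus 3 SD, set per screening campaign, cut at about 45% in these data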
#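 Assay system: tagged HCV core106 pair (GST and Flag); medium: KF-containing HEPES buffer, pH 7.45, DTT, CHAPS, BSA; also added: Eu donor and XL665 acceptor anti-tag antibodies; dosing: 5 µM single dose; timing: compound-protein-antibody incubation 4 h at 22.5 °C; signal: TR-FRET 671 and 617 nm emission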
# GC-A act: GC-A (human) enzyme activation. actives 0.14% (n = 370,000). activation, % at 10 µM. P16066. HEK293 GC-A cells, cGMP TR-FRET, EC30 ANP; 0% at EC30 ANP, 100% saturating ANP; in the data active = activation above about 40%
# Target sequence (P16066 whole entry, looked up): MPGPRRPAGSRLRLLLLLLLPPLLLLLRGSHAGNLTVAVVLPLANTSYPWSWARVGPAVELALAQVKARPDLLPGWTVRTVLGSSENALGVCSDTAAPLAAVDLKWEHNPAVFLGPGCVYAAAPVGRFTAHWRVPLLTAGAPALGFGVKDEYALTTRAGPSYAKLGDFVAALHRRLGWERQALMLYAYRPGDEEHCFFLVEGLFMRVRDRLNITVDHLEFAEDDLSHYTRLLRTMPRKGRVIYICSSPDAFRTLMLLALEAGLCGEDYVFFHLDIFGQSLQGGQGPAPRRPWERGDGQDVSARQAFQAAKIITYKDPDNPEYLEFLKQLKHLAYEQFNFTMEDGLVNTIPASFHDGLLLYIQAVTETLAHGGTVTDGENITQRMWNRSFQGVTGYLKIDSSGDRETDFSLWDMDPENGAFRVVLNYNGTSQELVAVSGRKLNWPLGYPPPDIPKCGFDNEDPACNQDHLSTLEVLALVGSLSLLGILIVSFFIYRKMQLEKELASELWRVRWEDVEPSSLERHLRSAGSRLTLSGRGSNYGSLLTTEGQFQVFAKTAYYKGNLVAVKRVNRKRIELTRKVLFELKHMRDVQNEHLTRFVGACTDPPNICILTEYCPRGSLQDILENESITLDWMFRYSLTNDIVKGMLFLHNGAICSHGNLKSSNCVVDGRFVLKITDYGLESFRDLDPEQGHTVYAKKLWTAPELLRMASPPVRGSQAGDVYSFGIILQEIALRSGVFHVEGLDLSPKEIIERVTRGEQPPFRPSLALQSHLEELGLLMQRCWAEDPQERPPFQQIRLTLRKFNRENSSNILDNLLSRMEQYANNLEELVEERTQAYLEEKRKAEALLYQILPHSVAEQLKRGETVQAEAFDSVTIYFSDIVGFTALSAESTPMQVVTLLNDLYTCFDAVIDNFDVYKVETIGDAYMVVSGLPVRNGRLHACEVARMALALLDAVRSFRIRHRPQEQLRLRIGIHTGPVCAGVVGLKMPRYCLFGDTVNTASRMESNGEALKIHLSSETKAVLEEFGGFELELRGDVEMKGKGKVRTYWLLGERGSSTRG
# ASAP1 inh confirm: ASAP1 inhibition confirmed | ASAP1-stimulated Arf1 GTPase, GDP fluorescence polarization | actives 37% (n = 620) | inhibition, % at 16.5 µM | AID 624431 | shares compounds with ASAP1 GAP inh;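 active = mean inhibition over triplicates exceeds the hit threshold derived for the earlier primary screening run, cut at about 25% in these data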
# Starred values were filed as active, the others as inactive; · = not tested or not shown. Shown are actives, neighbours in structure and some others; about 1.2% of the full set was active somewhere.
SMILES,CTSL1 counter,ARFGAP1 inh,ASAP1 GAP inh,NPR2 activator,HCV core dimer,GC-A act,ASAP1 inh confirm
CCc1cccc(NC(=O)CSCc2nc3sc(C)c(C)c3c(=O)[nH]2)c1,·,8,2,-7,·,-4,·
CC(=O)NCCn1ccc2ccccc21,-3,9,27*,1,4,3,6
CCn1cc(C(=O)NCCCN2CCCC(C)C2)c(=O)c2cc(S(=O)(=O)N3CCc4ccccc4C3)ccc21 (stereo not given),0,13,5,-2,3,-7,·
COc1ccc(CCN(Cc2ccccn2)C(=S)Nc2ccc(C)cc2)cc1OC,1,10,3,4,1,-3,·
O=C(C[n+]1cccc(C(=O)Nc2ccccc2)c1)c1ccc(Cl)cc1,·,3,25*,7,·,0,4
O=c1c2ccccc2oc2ccccc12,·,0,9,-2,·,-1,·
COc1ccc(-c2nnc(SCC(=O)Nc3cc(C)on3)n2C)cc1OC,2,0,2,-6,1,-4,·
CCOC(=O)C1=C(C)OC(N)=C(C#N)C1c1ccc(C)o1 (stereo not given),0,1,9,-3,2,-1,·
Cc1cccc(N2CCN(C(=O)CCNS(=O)(=O)c3cccs3)CC2C)c1 (stereo not given),-12,-6,1,1,-3,-4,·
CCOc1ccc(NC(=S)NC(=O)/C=C/c2ccc(OC)c(OC)c2)c([N+](=O)[O-])c1,5,-17,35*,-3,6,0,20
CS(=O)(=O)N(Cc1ccc(Cl)cc1)c1ccc(C(=O)NCc2ccccn2)cc1,1,7,31*,1,-1,-4,9
O=C1C(Cl)=C(NCCc2ccccc2)C(=O)c2ccccc21,·,18,30*,-4,·,4,6
Cc1ccccc1OCC(=O)OCC(=O)NCc1ccccc1,·,1,-11,-5,·,-4,·
O=C(O)CCCN1C(=O)/C(=C\C(Cl)=C\c2ccccc2)SC1=S,·,0,33*,-6,·,8,61*
COc1cccc(/C=N/NC(=O)c2cc3cc([N+](=O)[O-])ccc3s2)c1O,-6,0,42*,-6,9,-7,143*
O=C(Nc1ncc2c(n1)CC(c1ccco1)CC2=O)c1ccccc1 (stereo not given),-1,3,-2,1,-3,-1,·
C/C(CC(=O)Nc1cc(Cl)ccc1Cl)=N\NC(N)=S,8,5,10,6,-5,-1,·
Cc1nc2ccccc2nc1N1CCCC1,2,6,31*,2,-2,-3,3
c1coc(CNc2nc3sc4c(c3c3ncnn23)CCCC4)c1,6,-8,2,9,7,3,·
Cc1cc(=O)oc2cc(OC(=O)c3ccco3)ccc12,·,6,10,0,·,3,·
O=C(Nc1ccc(NC(=S)NC(=O)c2ccco2)cc1)c1ccc(Br)cc1,·,10,58*,-2,·,2,161*
O=C1C(Nc2ccccc2)=C(N2CCCCC2)C(=O)c2ccccc21,50*,10,30*,1,13,-2,17
Cc1cccc(Nc2nnc(SCC(=O)Nc3cccnc3Cl)s2)c1,27*,4,30*,-4,-3,-2,3
Cc1ccccc1NC1=C/C(=N\S(=O)(=O)c2cccs2)c2ccccc2C1=O,94*,18,25*,11,8,5,6
COc1ccc(C(=O)Nc2nnc(SCC(=O)NC3CCCC3)s2)c(OC)c1,-5,-1,19,-1,13,3,·
SMILES,CTSL1 counter,ARFGAP1 inh,ASAP1 GAP inh,NPR2 activator,HCV core dimer,GC-A act,ASAP1 inh confirm
C=CCn1c(-c2cccc3ccccc23)n[nH]c1=S,-2,5,52*,-4,-6,0,-3
CCOc1cc(/C=C2/NC(=S)NC2=O)ccc1OCc1ccc([N+](=O)[O-])cc1,-4,2,29*,-10,8,-11,13
Cc1cc(C)cc(N2CC(C)(C)C2=O)c1,-4,-6,0,5,-4,0,·
O=C(Cn1c2ccccc2c(=O)c2ccccc21)N/N=C/c1cc([N+](=O)[O-])ccc1N1CCCCCC1,2,20,37*,0,65*,-10,40*
CC(Sc1ccsc1[N+](=O)[O-])C(=O)NCc1ccccc1 (stereo not given),4,8,25*,1,8,-9,3
O=C(NCc1ccco1)c1nc2nc(-c3cccs3)cc(C(F)(F)F)n2n1,5,-1,-10,-2,20,-3,·
CC(/C=N/NC(=O)c1nnn(-c2nonc2N)c1C(C)C)=C\c1ccccc1,1,14,29*,11,-5,1,12
COc1ccc(NC(=O)CN2CCCCCC2)cc1OC,0,5,-3,0,6,4,·
O=C(CCc1ccccc1)NCCSc1ccccc1,0,-4,-2,1,3,-4,·
Cc1noc(C)c1NC(=O)N(C)C[C@H]1OCCCC[C@@H](C)Oc2ccc(NS(=O)(=O)c3ccccc3)cc2C(=O)N([C@H](C)CO)C[C@@H]1C,·,6,26*,7,·,1,0
C[C@H](CO)N1C[C@H](C)[C@H](CN(C)C(=O)Nc2ccc(F)cc2)Oc2c(NC(=O)c3ccc(-c4nccs4)cc3)cccc2C1=O,·,6,31*,4,·,0,10
COc1ccc(Cn2ccnc2SCC(=O)Nc2ccccc2OC)cc1,-1,-4,26*,3,-12,-2,10
O=C1N=C(N2CCOCC2)SC1=Cc1ccco1,·,7,-2,-3,·,-4,·
CCCc1cc(=O)oc2c(C)c(OCC(=O)NC3CC(C)(C)NC(C)(C)C3)ccc12,-1,-10,27*,-2,0,4,4
COc1ccc2oc(=O)c(-c3csc(Nc4cccc(O)c4)n3)cc2c1,8,17,32*,-4,17,5,48*
CC1(C)Cc2c(c(-c3ccco3)nc3sc4c(NCCO)ncnc4c23)CO1,4,-7,30*,2,2,11,1
COc1ccc(NC(=O)c2ccc(-c3ccc([N+](=O)[O-])cc3)o2)cc1OC,5,8,15,4,5,7,·

# From PubChem
